PMC6148399 (SLAS discovery : advancing life sciences R & D, 2018)

What was measured:
human IP6K2 = target: T1, human IP6K2 (Homo sapiens, UniProt Q9UHH9); assay: IP6K2 TR-FRET assay for ADP detection; assay type: biochemical; settings: read-out: IC50 for IP6K2; TR-FRET Adapta, 400 nM IP6K2, 10 µM ATP, 10 µM InsP6
T1 sequence (Q9UHH9 1-426): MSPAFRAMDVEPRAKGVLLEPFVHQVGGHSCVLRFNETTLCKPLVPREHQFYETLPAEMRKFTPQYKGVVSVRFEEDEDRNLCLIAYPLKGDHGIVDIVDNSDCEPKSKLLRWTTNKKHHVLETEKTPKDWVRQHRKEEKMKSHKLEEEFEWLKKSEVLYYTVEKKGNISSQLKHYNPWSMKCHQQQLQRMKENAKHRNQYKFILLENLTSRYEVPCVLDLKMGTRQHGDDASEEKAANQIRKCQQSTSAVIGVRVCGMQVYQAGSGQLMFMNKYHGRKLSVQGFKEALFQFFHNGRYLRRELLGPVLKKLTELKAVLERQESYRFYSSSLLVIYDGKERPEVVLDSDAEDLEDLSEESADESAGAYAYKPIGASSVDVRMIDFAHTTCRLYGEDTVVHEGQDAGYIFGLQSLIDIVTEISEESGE
How it was run: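 Buffer: 50 mM HEPES pH 7.5, 0.01% Brij-35, 10 mM MgCl2, 1 mM EGTA. Test compound (3-fold, 10-point dilutions) preincubated 10–20 min at room temperature with enzyme, then ATP/InsP6 added; 30 min reaction. Detection: 2 nM Eu-anti-ADP antibody, 12 nM ADP tracer, 10 mM EDTA (final), 30 min. 665/615 nm ratio; inhibition scaled DMSO-only (0%) to no-enzyme (100%); ~20% ATP turnover.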

IP6K1 = IP6K1 (Homo sapiens, UniProt Q92551); settings: cited from earlier work
IP6K1, sequence (Q92551 whole entry, species assumed): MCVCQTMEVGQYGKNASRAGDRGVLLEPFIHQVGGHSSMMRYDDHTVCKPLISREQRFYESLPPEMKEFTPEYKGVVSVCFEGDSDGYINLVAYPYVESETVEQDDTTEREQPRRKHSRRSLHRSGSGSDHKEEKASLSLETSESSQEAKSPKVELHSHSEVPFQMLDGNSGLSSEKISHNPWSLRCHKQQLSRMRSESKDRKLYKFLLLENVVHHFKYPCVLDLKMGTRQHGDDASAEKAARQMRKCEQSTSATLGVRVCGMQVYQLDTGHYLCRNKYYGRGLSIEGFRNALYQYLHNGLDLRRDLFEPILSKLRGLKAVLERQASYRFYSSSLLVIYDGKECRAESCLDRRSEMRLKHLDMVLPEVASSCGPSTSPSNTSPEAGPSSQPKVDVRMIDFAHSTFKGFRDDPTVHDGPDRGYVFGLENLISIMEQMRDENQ

O=[N+]([O-])c1ccc(CNc2nc(NCc3cccc(C(F)(F)F)c3)nc3nc[nH]c23)cc1 [TNP, N2-(m-(trifluoromethyl)benzyl) N6-(p-nitrobenzyl)purine]
IC50 (human IP6K2): 7360 nM
IC50 (IP6K1; read-out: IC50 previously reported for IP6K1): 430 nM
Ki (IP6K1; read-out: Ki previously reported for IP6K1): 240 nM
